Published values collected from several papers.
Compare with care: the assays were run in different laboratories.
Target: cGMP-dependent protein kinase 1 (PRKG1, Homo sapiens, UniProt Q13976)
Residues used in one study (Q13976 1-671): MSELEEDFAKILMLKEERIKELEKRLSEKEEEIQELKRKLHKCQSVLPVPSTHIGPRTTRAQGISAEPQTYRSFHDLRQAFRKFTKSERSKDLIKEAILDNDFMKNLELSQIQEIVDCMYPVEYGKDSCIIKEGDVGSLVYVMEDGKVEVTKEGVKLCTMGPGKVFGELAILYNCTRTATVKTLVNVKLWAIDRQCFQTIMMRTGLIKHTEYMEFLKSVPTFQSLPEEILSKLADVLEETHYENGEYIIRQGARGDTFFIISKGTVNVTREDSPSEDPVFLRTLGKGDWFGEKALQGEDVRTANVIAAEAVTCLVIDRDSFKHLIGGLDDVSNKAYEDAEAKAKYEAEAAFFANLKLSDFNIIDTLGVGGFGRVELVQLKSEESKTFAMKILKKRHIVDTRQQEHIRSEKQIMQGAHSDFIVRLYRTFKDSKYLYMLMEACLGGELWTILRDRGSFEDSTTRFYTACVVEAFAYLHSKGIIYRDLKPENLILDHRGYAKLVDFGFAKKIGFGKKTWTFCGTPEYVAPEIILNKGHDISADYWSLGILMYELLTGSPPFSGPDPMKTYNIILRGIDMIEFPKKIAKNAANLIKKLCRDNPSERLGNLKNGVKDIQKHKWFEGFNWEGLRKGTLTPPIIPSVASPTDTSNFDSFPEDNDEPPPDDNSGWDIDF

Structure (SMILES)	assay	conditions	measurement	result
Cc1cc(NC(=O)c2cccc3cc(-c4cccc5[nH]nc(N)c45)ccc23)ccc1F	enzyme activity, inhibitor	0.1 µM	activity vs control	122%
COc1cc(Cl)c(C(=O)N[C@@H](CN[C@H]2CC[C@@H](N)CC2)Cc2ccc(C#N)cc2)cc1-c1ccc(CN[C@H](C)c2ccc(C)cc2)o1	enzyme activity, inhibitor	1 µM	remaining activity	91%
COc1cc2ncnc(Nc3ccc(Oc4ccccc4)cc3C)c2cc1OC	enzyme activity, inhibitor	1 µM	inhibition	1%
Cn1cnc(Br)c1C1=CN(c2ncnc3[nH]cnc23)CCS1	enzyme activity, inhibitor, radiometric	50 nM	inhibition	72.1%
CCN(CC)c1ccc(C2=NNC(=O)CC2C)cc1[N+](=O)[O-] (centres unmarked)	enzyme activity, inhibitor	10 µM	remaining activity	83%
Cc1nc(C2CCN(C(=O)c3ccc(OC(F)(F)F)cc3N)CC2)c2ncc(N3CCN(C)CC3)cc2n1	cell-free assay, competition with immobilised ligand	1 µM	remaining binding	100%
Cc1ccc(C(=O)Nc2ccc(CN3CCN(C)CC3)c(C(F)(F)F)c2)cc1C#Cc1cnc2cccnn12	enzyme activity, inhibitor	23.5 nM	remaining activity	72%
CC/C(=N\NC(=O)NCc1cccc(O)c1)c1ccc(O)c(C)c1O	enzyme activity, inhibitor	0.1 µM	inhibition	55.7%
C[C@H](c1ccc(F)cc1)N(Cc1cccc(C(=O)O)c1)C(=O)c1cnc2ccccc2c1	cell-free assay, competition with immobilised ligand	1 µM	remaining binding	100%
CCOc1cc(-c2nncn2C)ccc1Nc1ncc2cc(C)nc(NCC(C)(C)C)c2n1	enzyme activity, inhibitor, FRET	1 µM	inhibition	< 15%
c1ccc(N2CCN(Cc3nc4ccccc4[nH]3)CC2)nc1	binding, competition with immobilised ligand	1 µM	remaining binding	100%
CNC(=O)c1cc(Oc2ccc(NC(=O)Nc3ccc(Cl)c(C(F)(F)F)c3)cc2)ccn1	enzyme activity, inhibitor	10 µM	inhibition	-2%
CCCOc1ccc(OC)c(F)c1C(=O)c1ccc(C(=O)N[C@@H]2CNC[C@H]2NC(=O)c2ccc3[nH]ncc3c2)cc1	enzyme activity, inhibitor	0.75 µM	remaining activity	0%
CN(C)c1ncnc(-c2ccc3nc(Nc4cc(CN5CCN(C(=O)CC(F)(F)F)CC5)ccn4)[nH]c3c2)c1Cl	cell-free assay, competition with immobilised ligand	1 µM	remaining binding	94%
Cc1cnc(NC2CCOCC2)nc1-n1cnc(C(=O)NC(CN)c2cc(F)cc(Cl)c2)c1 (centres unmarked)	enzyme activity, inhibitor, radiometric	1 µM	remaining activity	100%
O=C(Nc1cccnn1)N1CCC(=Cc2cccc(Oc3ccc(C(F)(F)F)cn3)c2)CC1	cell-free assay, competition with immobilised ligand	1 µM	remaining binding	100%
CC(C)(C)c1nc(-c2cccc(NS(=O)(=O)c3c(F)cccc3F)c2F)c(-c2ccnc(N)n2)s1	enzyme activity, inhibitor, radiometric	1 µM	remaining activity	96%
